Rows were chosen to be rich in hits. Some 3.5% of all compounds tested hit in one or more screens of this group.
RGS4 act: RGS4 potentiators or activators, primary screen, cell-based, HEK293 M3R inducible RGS4, calcium flux; 0.92% of 310,000 active; AID 463111, 2010; B-score at 10 µM; carbachol calcium flux Fluo4; hits give low values;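 active = B-score of the integrated calcium signal more than 4 SD below the library mean, with starting fluorescence not abnormally high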;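 also: negative B-score means reduced calcium response which marks RGS4 activation or potentiation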
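System – HEK293 FlpIn-TREx cells, stable M3R, doxycycline-inducible RGS4 · Reagent – ECmax carbachol challenge · Times – compound preincubation 20 min at room temperature before agonist · Technique – Fluo4 fluorescence kinetic imaging of calcium · Measure – B score of integrated Fluo4 ratio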
MrgX1 antag: antagonists of human MrgX1 receptor, primary screen, HEK293 cells, Fluo-4 calcium flux; AID 588676, 2011; Mas-related G-protein coupled receptor member X1 (Homo sapiens), Q96LB2; B-score at 10 µM; BAM8-22 antagonism; hits give low values; 1.3% of 310,000 active;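 active = calcium-response B-score plate-corrected more than 3 library SD below zero, starting fluorescence within 5 deviations, no agonist response on first addition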;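 also: peak minus trough fluorescence over baseline after final BAM8-22 challenge near maximal dose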
MrgX1 allo act: positive allosteric modulators of MrgX1, primary screen, HEK293 cells, Fluo-4 calcium flux; 0.63% of 310,000 active; Mas-related G-protein coupled receptor member X1 (Homo sapiens), Q96LB2; AID 588675, 2011; B-score at 10 µM; FDSS; hits give high values;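 active = plate-corrected calcium response at least 3 library SD above typical, normal starting fluorescence, not activating the receptor alone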;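 also: compound read alongside a low EC10 to EC30 dose of BAM8-22 agonist; peak minus trough fluorescence over baseline measured at the second addition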
RGS4 block: RGS4 inhibitors, primary screen, cell-based, HEK293 M3R inducible RGS4, calcium flux. Regulator of G-protein signaling 4 (Homo sapiens), P49798. Fluo-4 calcium flux; hits give high values; triggered by carbachol at its EC20. B-score at 10 µM. 0.45% of 310,000 active. AID 463165, 2010;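 active = B-score, a plate-corrected calcium signal, over three deviations above library mean, with baseline fluorescence within five deviations of library mean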;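 also: RGS4 expression induced by doxycycline in cells with stable M3 receptor; B-score is computed from the integrated fluorescence ratio over baseline after carbachol; higher B-score means a larger calcium signal and so more RGS4 inhibition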
Target sequence (P49798 whole entry, looked up): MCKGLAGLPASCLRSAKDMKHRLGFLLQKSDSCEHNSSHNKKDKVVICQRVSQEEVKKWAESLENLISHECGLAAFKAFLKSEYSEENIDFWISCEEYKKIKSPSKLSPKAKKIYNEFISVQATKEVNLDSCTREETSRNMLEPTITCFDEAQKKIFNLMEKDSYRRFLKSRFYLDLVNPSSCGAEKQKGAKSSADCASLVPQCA
MrgX1 agonist: agonists of human MrgX1 receptor, primary screen, HEK293 cells, Fluo-4 calcium flux; 0.44% of 310,000 active; Mas-related G-protein coupled receptor member X1 (Homo sapiens), Q96LB2; Fluo-4 calcium fluorescence, agonist mode; hits give high values; B-score at 10 µM;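 active = calcium response B-score plate-corrected fluorescence ratio at least 3 library SD, with starting fluorescence B-score inside 5 SD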
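Material: MrgX1-expressing HEK293 cells; input: 15,000 cells per well; doses: test compound given as first of three sequential additions; schedule: overnight plating before 1 h dye loading; technique: Fluo-4 NW calcium-flux fluorescence, kinetic read; evaluation: baseline-normalised fluorescence change ratio, B-scored; control set: plate-wise positive and negative controls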
MrgX1 ant reconf: MrgX1 receptor antagonists, duplicate retest, confirmation, HEK293 cells, Fluo-4 calcium flux; shares compounds with MrgX1 antag; BAM8-22 calcium flux; hits give low values; remaining BAM8-22 calcium response % of control (hits give low values), % at 10 µM; 19% of 2,300 active;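 active = remaining agonist calcium response no higher than 100% minus 3 SD of agonist-only control wells, with starting fluorescence near control levels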;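 also: agonist BAM8-22 given at a near maximal EC90 to ECmax level; peak minus minimum fluorescence divided by baseline after agonist addition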
HEK293 Ca flux: nonspecific calcium signal in parental HEK293, confirmation, counter-screen for MrgX1 antagonist project, parental HEK293 cells, Fluo-4 calcium flux; shares compounds with MrgX1 antag; Fluo-4 calcium fluorescence, FDSS; fluorescence ratio F(max-min)/F0 at 10 µM; 2% of 4,000 active; AID 624111, 2012;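 active = duplicate-averaged calcium fluorescence ratio at least three times the standard deviation of buffer wells, a nonspecific response in parental cells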
HEK293 Ca counter: calcium response in parental HEK293 cells, primary screen, counter-screen for MrgX1 allosteric activator project, cell-based, Fluo-4 calcium flux, duplicate | shares compounds with MrgX1 antag | Fluo-4 fluorescence ratio; hits give high values | fluorescence ratio F(max-min)/F0 at 10 µM | 0.4% of 4,000 active | AID 624114, 2012;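 active = calcium fluorescence ratio, averaged over duplicates, at least 3 SD of the buffer-well ratio, meaning a nonspecific response in receptor-free cells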;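 also: untransfected parental HEK293 lacking MrgX1 used as counterscreen for MrgX1 allosteric activators; fluorescence change taken during the second addition on a kinetic imager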
HEK293 Ca cntr2: calcium response in parental HEK293 cells, primary screen, counter-screen for MrgX1 agonist project, cell-based, Fluo-4 calcium flux, duplicate, agonist mode | shares compounds with MrgX1 antag | 8.7% of 4,000 active | Fluo-4 calcium fluorescence (FDSS); hits give high values | fluorescence ratio F(max-min)/F0 at 10 µM | AID 624115, 2012;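 active = calcium fluorescence ratio at least three times the spread of buffer wells, meaning a non-specific response in parental cells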
Active calls of the source: *; i = inactive; · = no result shown.

SMILES	RGS4 act	MrgX1 antag	MrgX1 allo act	RGS4 block	MrgX1 agonist	MrgX1 ant reconf	HEK293 Ca flux	HEK293 Ca counter	HEK293 Ca cntr2
COc1ccccc1C(=O)Nc1ccnn1C1CCN(C(=O)c2ccoc2)CC1	i	-6*	i	i	i	i	i	i	i
COc1ccc(/C=N/NC(=O)c2ccc3c(c2)OCCO3)cc1[N+](=O)[O-]	i	i	i	i	i	·	·	·	·
NC(=O)c1cc2ccncc2c2ccccc12	i	i	i	i	i	·	·	·	·
O=C(NCC1CCN(Cc2cccc(Cl)c2)CC1)Nc1ccccc1Cl	i	-5.7*	i	i	i	i	i	i	i
CC(C)(C)C(=O)CSc1ncnc2sc3c(c12)CCC3	i	-9.7*	i	i	i	i	i	i	i
COc1cccc(C2=CC(c3ccccc3)n3nnnc3N2)c1 (stereo unspecified)	i	-5.6*	i	i	i	i	i	i	i
Cc1ccc(C(=O)N/C(=C/c2cccnc2)C(=O)NCc2ccco2)cc1	i	i	i	i	i	·	·	·	·
CCOC(=O)c1nc2c(=O)n(C)c(=O)n(C)c2n(C)c1=O	i	i	i	i	i	·	·	·	·
CC(C)c1ccc(NC(=O)COc2ccc(F)cc2C(=O)c2cnn(-c3ccccc3)c2)cc1	i	-5.3*	i	i	i	i	i	i	i
CC(C)n1c(NCc2cc(Cl)ccc2O)nc2ccccc21	i	-7.1*	i	i	i	i	i	i	i
Cc1ccc(-c2csc3ncnc(N4CCN(c5ccccc5O)CC4)c23)cc1	i	i	i	i	i	·	·	·	·
O=C(NCc1cccnc1)c1ccc(NS(=O)(=O)c2ccc(F)cc2)cc1	i	i	i	i	i	·	·	·	·
CCOc1ccccc1N1CCN(Cc2cccc(OC)c2OC)CC1	i	i	i	i	i	·	·	·	·
COc1cccc(NC(=O)CN(C)C(=O)c2cccnc2Sc2ccc(C)c(C)c2)c1	i	-7.2*	i	i	i	i	i	i	i
Cc1cccc(Nc2nc(N)nc(CSc3nccc(C)n3)n2)c1	i	i	i	i	i	·	·	·	·
Cc1cccc2cc3c(N)c(C(=O)N4CCc5ccccc54)sc3nc12	i	-8.4*	i	i	i	i	0.48*	i	59*
COCCn1nnnc1C(c1ccc(C(F)(F)F)cc1)N1CCOCC1 (stereo unspecified)	i	-5.6*	i	i	i	i	i	i	i

Screens deposited in PubChem BioAssay by Johns Hopkins Ion Channel Center.
